Assay results collected from several papers.
Protocols differ between the studies behind these lines.
Cell line: MV4-11
Observed: cell growth or viability

The IC50 of `Cc1cc2c(C(N)=O)cccc2n1-c1nc2c(c(NCc3ccccc3)n1)CCCN2` is reported as 300 nM (72 h).
With `O=C(NO)c1ccc(Cn2cnc3c(Nc4ccc(F)c(Cl)c4)ncnc32)cc1` the IC50 was 1140 nM (MTT; 72 h).
`c1ccc(COc2ccc(Nc3ccc4ncc(OCC5CCNCC5)nc4c3)cc2)cc1` gave an EC50 of 840 nM (XTT; 7 days).
For `O=C(NO)c1ccc(Cn2cnc3c(Nc4cccc([N+](=O)[O-])c4)ncnc32)cc1`, the IC50 was 280 nM (MTT; 72 h).
For `CN(C)CCN(C)C(=O)c1ccc(-c2nc3ccc4[nH]ncc4c3c3c2CC(C)(C)CC3)cc1`, the GI50 was 1900 nM (resazurin; 72 h).
`Cc1cc2c(C(=O)O)cccc2n1-c1nc2c(c(NCc3ccccc3)n1)CCCN2` gave an IC50 of 800 nM (72 h).
`COc1ccc(Nc2ncnc3c2ncn3Cc2ccc(C(=O)Nc3ccccc3N)cc2)cc1` gave an IC50 of 720 nM (MTT; 72 h).
With `Cc1n[nH]c2ccc3nc(-c4ccc(C(=O)NCCN(C)C)nc4)c4c(c3c12)CCCCC4` the GI50 was 181 nM (resazurin; 72 h).
The IC50 of `CC(C)Cc1ccc([C@H](C)C(=O)O)cc1` is reported as 277000 nM (MTT; 72 h).
The EC50 of `c1cc(-c2cc3ncc(OCC4CCNCC4)nc3cc2-c2cccc(N3CCCCC3)c2)cc(N2CCCCC2)c1` is reported as 1400 nM (XTT; 7 days).
For `CN(C)CCNC(=O)c1ccc(-c2nc3ccc4[nH]ncc4c3c3c2COCC3)cc1`, the GI50 was 291 nM (resazurin; 72 h).
`c1cc(N2CCC(N3CCOCC3)CC2)ccc1Nc1ccc2ncc(OCC3CCNCC3)nc2c1` gave an EC50 of ≥ 28000 nM (XTT; 7 days).
`NCCNC(=O)c1ccc(-c2nc3ccc4[nH]ncc4c3c3c2CCCC3)cc1` has a GI50 of 480 nM (resazurin; 72 h).
`c1cc(N2CCCC2)ccc1-c1cc2ncc(OCC3CCNCC3)nc2cc1-c1ccc(N2CCCC2)cc1` gave an EC50 of 1900 nM (XTT; 7 days).
The IC50 of `O=C(NO)c1ccc(Cn2cnc3c(Nc4ccc(Cl)cc4)ncnc32)cc1` is reported as 60 nM (MTT; 72 h).
